Results as given in ChEMBL document CHEMBL4024783, “Alkylated Piperazines and Piperazine-Azole Hybrids as Antifungal Agents” (J Med Chem, 2018).
Values after ≈ are worked out from the molar mass of the structure shown. Active and inactive are the calls of the source. The calls are words filed in the database; no cut-off is given here.

What was measured:
[1] = tested on: Candida albicans; experiment: Antifungal activity against itraconazole and fluconazole resistant Candida albicans ATCC 90819 after 48 hrs by broth dilution method; format: functional
Outline: (§1)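 CLSI M27-A3 broth microdilution with minor modifications. Overnight YPD culture grown at 35 °C, 200 rpm, adjusted to OD600 0.12, diluted in RPMI 1640 buffered to pH 7.0 with 0.165 M MOPS to a final 1–2 × 10^3 CFU/mL. Test compounds at 0.015–31.3 µg/mL, 48 h at 35 °C, DMSO <1.25%. […] Triplicate.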

[2] = tested on: Candida albicans; experiment: Inhibition of 14alpha-demethylase in Candida albicans ATCC 10231 assessed as 14alpha-methyl ergosta-8,24(28)-dien-3beta,6alpha-diol levels at 0.12 ug/mL by GC-MS analysis; design: scale not given: the % may be the effect or the level left
Outline: (§2)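 Sterols were extracted from treated C. albicans ATCC 10231 (strain A) cells and profiled by GC-MS. Each sterol (lanosterol, ergosterol, eburicol, 14α-methyl ergosta-8,24(28)-diene-3β,6α-diol) is reported as a percentage of the sterol composition. A DMSO-treated culture served as the no-drug comparison.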

[3] = tested on: Candida albicans; experiment: Antifungal activity against itraconazole and fluconazole resistant Candida albicans ATCC MYA-1237 after 48 hrs by broth dilution method; format: functional; outline: as §1
[4] = tested on: Candida parapsilosis; experiment: Antifungal activity against Candida parapsilosis ATCC 22019 after 48 hrs by broth dilution method; format: functional
[5] = tested on: Candida albicans; experiment: Inhibition of 14alpha-demethylase in Candida albicans ATCC 10231 assessed as lanosterol levels at 0.12 ug/mL by GC-MS analysis; design: scale not given: the % may be the effect or the level left; outline: as §2
[6] = tested on: Nakaseomyces glabratus; experiment: Antifungal activity against Candida glabrata ATCC 2001 after 48 hrs by broth dilution method; format: functional, CBS 138
[7] = tested on: Nakaseomyces glabratus; experiment: Fungistatic activity against Candida glabrata ATCC 2001 at 4 times MIC incubated for 24 hrs by time kill assay; format: functional; conditions: CBS 138
Outline: (§3)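 Overnight YPD cultures diluted in RPMI 1640 to an inoculum of 1–4 × 10^5 CFU/mL. […] Final volume 4 mL, 35 °C, 200 rpm, 24 h. Sampled at 0, 3, 6, 9, 12 and 24 h, serially diluted and plated on PDA. Colonies counted after 48 h (24 h for strain A). Detection limit 100 CFU/mL. Duplicate.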

[8] = tested on: Aspergillus nidulans; experiment: Antifungal activity against Aspergillus nidulans ATCC 38163 after 48 hrs by broth dilution method; format: functional
Outline: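 A. nidulans run per CLSI M38-A2. PDA spores were filtered through glass wool and counted by hemocytometer. Test range 0.03–31.3 µg/mL in MOPS-buffered RPMI 1640 (pH 7.0), final 5 × 10^5 CFU/mL.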

[9] = tested on: Candida albicans; experiment: Inhibition of 14alpha-demethylase in Candida albicans ATCC 10231 assessed as ergosterol levels at 0.12 ug/mL by GC-MS analysis; design: scale not given: the % may be the effect or the level left; outline: as §2
[10] = tested on: Candida parapsilosis; experiment: Antifungal activity against Candida parapsilosis ATCC 22019 after 48 hrs in the presence of 10% FBS by broth dilution method; format: functional; conditions: Lodderomyces parapsilosis, ATCC 22019, 48 h
[11] = tested on: Candida albicans; experiment: Inhibition of 14alpha-demethylase in Candida albicans ATCC 10231 assessed as eburicol levels at 0.12 ug/mL by GC-MS analysis; design: scale not given: the % may be the effect or the level left; outline: as §2
[12] = tested on: Candida albicans; experiment: Antifungal activity against itraconazole and fluconazole susceptible Candida albicans ATCC MYA-2310 after 48 hrs by broth dilution method; format: functional
[13] = tested on: Candida albicans; experiment: Antifungal activity against itraconazole and fluconazole resistant Candida albicans ATCC MYA-1003 after 48 hrs by broth dilution method; format: functional; outline: as §1
[14] = tested on: Candida parapsilosis; experiment: Fungistatic activity against Candida parapsilosis ATCC 22019 at 1 to 4 times MIC incubated for 24 hrs by time kill assay; format: functional; outline: as §3
[15] = tested on: Pichia kudriavzevii; experiment: Antifungal activity against Candida krusei ATCC 6258 after 48 hrs by broth dilution method; format: functional
Outline: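 Yeasts tested per CLSI M27-A3 with minor changes. An overnight YPD culture (35 °C, 200 rpm) was adjusted to OD600 0.12 and diluted in MOPS-buffered RPMI 1640 (pH 7.0) to a final 1–2 × 10^3 CFU/mL. Compounds 0.015–31.3 µg/mL, DMSO <1.25%.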

[16] = tested on: Candida albicans; experiment: Antibiofilm activity against voriconazole resistant Candida albicans ATCC 64124 sessile cells incubated for 24 hrs by XTT reduction assay; format: functional; conditions: ATCC 64124, 24 h
Outline: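 Strain B grown overnight in YPD broth at 35 °C, diluted to OD600 0.1 (~10^6 CFU/mL), then grown statically for 24 h at 37 °C to form biofilm. Washed with PBS, then drug in RPMI 1640 at 0.12–62.5 µg/mL for 24 h at 37 °C. Read-out: XTT 0.5 mg/mL with menadione 1 µM, 2 h, A490. SMIC50/SMIC80 are 50%/80% decreases versus drug-free biofilm. Duplicate.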

[17] = tested on: Candida albicans; experiment: Antifungal activity against itraconazole and fluconazole susceptible Candida albicans ATCC MYA-2876 after 48 hrs by broth dilution method; format: functional
[18] = tested on: Aspergillus nidulans; experiment: Antifungal activity against Aspergillus nidulans ATCC 38163 after 48 hrs in the presence of 10% FBS by broth dilution method; format: functional; conditions: ATCC 38163, 48 h
[19] = tested on: Candida albicans; experiment: Inhibition of 14alpha-demethylase in Candida albicans ATCC 10231 assessed as total sterol levels at 0.12 ug/mL by GC-MS analysis; design: scale not given: the % may be the effect or the level left
[20] = tested on: Candida albicans; experiment: Antifungal activity against Candida albicans ATCC 64124 after 48 hrs by broth dilution method; format: functional; outline: as §1
[21] = tested on: Aspergillus terreus; experiment: Antifungal activity against Aspergillus terreus ATCC MYA-3633 after 48 hrs by broth dilution method; format: functional
Outline: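 Molds tested per CLSI M38-A2. Spores were harvested from sporulating PDA cultures by filtering through glass wool and counted on a hemocytometer. Serial dilutions (0.03–31.3 µg/mL) were made in RPMI 1640 buffered to pH 7.0 with 0.165 M MOPS, final inoculum 5 × 10^5 CFU/mL.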

[22] = tested on: Candida albicans; experiment: Fungistatic activity against Candida albicans ATCC 10231 at 1 to 4 times MIC incubated for 24 hrs by time kill assay; format: functional; outline: as §3
[23] = tested on: Candida albicans; experiment: Ratio of MIC80 for voriconazole resistant Candida albicans ATCC 64124 sessile cells to MIC for voriconazole resistant Candida albicans ATCC 64124; format: functional
[24] = Aqueous solubility of the compound; format: physicochemical; conditions: buffer
[25] = tested on: HEK293; experiment: Cytotoxicity against HEK293 cells up to 31 ug/ml after 24 hrs by resazurin-based fluorescence assay; format: cell-based; conditions: human, hek293, 24 h
Outline: (§4)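 Cells grown in DMEM with 10% FBS at 37 °C, 5% CO2, and seeded at 10000 (HEK-293) or 3000 (BEAS-2B, A549) per well. After 16 h, exposed 24 h to 0.13–31 µg/mL final in medium with 0.1–0.4% DMSO. Resazurin added for 6–10 h; fluorescence read at 560/590 nm and survival normalized to DMSO control after background subtraction. Triton X-100 12.5% v/v positive control; duplicate.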

[26] = tested on: Aspergillus flavus; experiment: Antifungal activity against Aspergillus flavus ATCC MYA-3631 after 48 hrs by broth dilution method; format: functional; conditions: ATCC MYA-3631, 48 h
[27] = tested on: Candida albicans; experiment: Ratio of MIC in presence of 10% FBS to MIC in absence of 10% FBS for Candida albicans ATCC 10231; format: functional
Outline: (§5)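 MIC broth dilution run in parallel in RPMI 1640 with or without 10% fetal bovine serum against C. albicans ATCC 10231, C. parapsilosis ATCC 22019 and A. nidulans ATCC 38163.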

[28] = Solubility of the compound in DMSO; format: physicochemical
[29] = tested on: BEAS-2B; experiment: Cytotoxicity against human BEAS2B cells up to 31 ug/ml after 24 hrs by resazurin-based fluorescence assay; format: cell-based; outline: as §4
[30] = tested on: Candida albicans; experiment: Antifungal activity against Candida albicans ATCC 10231 after 48 hrs by broth dilution method; format: functional; conditions: ATCC 10231, 48 h
[31] = tested on: Candida parapsilosis; experiment: Ratio of MIC in presence of 10% FBS to MIC in absence of 10% FBS for Candida parapsilosis ATCC 22019; format: functional; outline: as §5
[32] = tested on: Aspergillus nidulans; experiment: Ratio of MIC in presence of 10% FBS to MIC in absence of 10% FBS for Aspergillus nidulans ATCC 38163; format: functional; outline: as §5
[33] = tested on: Candida albicans; experiment: Antifungal activity against Candida albicans ATCC 10231 after 48 hrs in the presence of 10% FBS by broth dilution method; format: functional; conditions: ATCC 10231, 48 h
[34] = tested on: A549; experiment: Cytotoxicity against human A549 cells up to 31 ug/ml after 24 hrs by resazurin-based fluorescence assay; format: cell-based; conditions: a549, 24 h; outline: as §4
[35] = tested on: Candida albicans; experiment: Antifungal activity against Candida albicans ATCC 10231 at […] ug/mL incubated for 1 hr by propidium iodide staining-based fluorescence microscopic method; format: functional

C[C@@H](c1ncncc1F)[C@](O)(Cn1cncn1)c1ccc(F)cc1F [VORICONAZOLE]
MIC=<50 [1]: 5.6 µM (≈ 1.96 µg/mL)
Activity [2]: 10.1%
MIC=<50 [3]: 22.3 µM (≈ 7.79 µg/mL)
MIC=<50 [4]: <0.06 µM
Activity [5]: 18.5%
MIC=<50 [6]: 0.17 µM (≈ 0.0594 µg/mL)
Activity [7]: Active
MIC=<50 [8]: 0.34 µM (≈ 0.119 µg/mL)
Activity [9]: 64.9%
MIC [10]: 0.015 µg/mL
Activity [11]: 2.14%
MIC=<50 [12]: 2.8 µM (≈ 0.978 µg/mL)
MIC=<50 [13]: 5.6 µM (≈ 1.96 µg/mL)
Activity [14]: Active
MIC=<50 [15]: 0.34 µM (≈ 0.119 µg/mL)
MIC50 [16]: 62.5 µg/mL (≈ 179 µM)
MIC80 [16]: 62.5 µg/mL (≈ 179 µM)
MIC=<50 [17]: 5.6 µM (≈ 1.96 µg/mL)
MIC [18]: 0.12 µg/mL
Activity [19]: 1.56 to 2.79%
MIC=<50 [20]: 11.2 µM (≈ 3.91 µg/mL)
MIC=<50 [21]: 0.34 µM (≈ 0.119 µg/mL)
Activity [22]: Active

CCCCCCCCCCCCN1CCNCC1
MIC ([1]; Candida albicans, ATCC 90819, 48 h): 30.7 µM (≈ 7.81 µg/mL)
Ratio [23]: 1 - 4
MIC ([3]; Candida albicans, ATCC MYA-1237, 48 h): 15.3 µM (≈ 3.89 µg/mL)
MIC ([4]; Lodderomyces parapsilosis, ATCC 22019, 48 h): 7.7 µM (≈ 1.96 µg/mL)
solubility [24]: Soluble
Activity [25]: Toxic
MIC [26]: 15.3 µM (≈ 3.89 µg/mL)
MIC ([6]; Nakaseomyces glabratus, CBS 138, 48 h): 7.7 µM (≈ 1.96 µg/mL)
MIC ([8]; Aspergillus nidulans, ATCC 38163, 48 h): 7.7 µM (≈ 1.96 µg/mL)
MIC ([12]; Candida albicans, ATCC MYA-2310, 48 h): 15.3 µM (≈ 3.89 µg/mL)
MIC ([13]; Candida albicans, ATCC MYA-1003, 48 h): 15.3 µM (≈ 3.89 µg/mL)
Ratio [27]: 2 - 8
solubility [28]: Soluble
MIC ([15]; Pichia kudriavzevii, ATCC 6258, 48 h): 7.7 µM (≈ 1.96 µg/mL)
Activity [29]: Toxic
MIC50 [16]: 7.8 µg/mL (≈ 30.7 µM)
MIC80 [16]: 31.3 µg/mL (≈ 123 µM)
MIC ([17]; Candida albicans, ATCC MYA-2876, 48 h): 15.3 µM (≈ 3.89 µg/mL)
MIC [30]: 7.7 µM (≈ 1.96 µg/mL)
Ratio [31]: 2 - 8
Ratio [32]: 2 - 8
MIC [33]: 3.9 µg/mL
MIC ([20]; Candida albicans, ATCC 64124, 48 h): 30.7 µM (≈ 7.81 µg/mL)
MIC ([21]; Aspergillus terreus, ATCC MYA-3633, 48 h): 30.7 µM (≈ 7.81 µg/mL)
Activity [34]: Toxic

CCCCCCCCCCCCCCOC[C@H]1O[C@H](O[C@@H]2[C@@H](O)[C@H](O[C@H]3O[C@H](CN)[C@@H](O)[C@H](O)[C@H]3N)[C@@H](N)C[C@H]2N)[C@H](O)[C@@H](N)[C@@H]1O
Activity [35]: Active
